Experimental data taken from ChEMBL document CHEMBL5346953, “Dual Piperidine-Based Histamine H3 and Sigma-1 Receptor Ligands in the Treatment of Nociceptive and Neuropathic Pain” (J Med Chem, 2023).
Activity calls are given as the source filed them.

Columns and labels:
[1] = target: Histamine H3 receptor (Homo sapiens, UniProt Q9Y5N1); test: Inhibition of recombinant human histamine H3 receptor stably expressed in HEK293 cells assessed as increase in cAMP accumulation in presence of forskolin incubated for 30 mins by TR-FRET LANCE assay; format: functional, cell-based
Histamine H3 receptor, sequence (Q9Y5N1 whole entry): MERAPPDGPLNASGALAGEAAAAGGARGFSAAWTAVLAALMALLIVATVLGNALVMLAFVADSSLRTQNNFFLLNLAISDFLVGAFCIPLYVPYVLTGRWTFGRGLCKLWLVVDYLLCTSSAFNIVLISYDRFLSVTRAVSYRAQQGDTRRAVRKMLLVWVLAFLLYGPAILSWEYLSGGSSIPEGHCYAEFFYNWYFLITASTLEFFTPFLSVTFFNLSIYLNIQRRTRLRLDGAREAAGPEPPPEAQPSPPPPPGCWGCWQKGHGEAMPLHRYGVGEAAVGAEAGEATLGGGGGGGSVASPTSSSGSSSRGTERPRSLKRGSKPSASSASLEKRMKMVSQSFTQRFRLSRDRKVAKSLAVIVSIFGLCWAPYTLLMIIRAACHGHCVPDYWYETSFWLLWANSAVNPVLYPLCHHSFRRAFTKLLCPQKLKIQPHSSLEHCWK

[2] = Neurotoxicity against mouse assessed as reduction in spontaneous locomotor activity at 15 mg/kg,ip observed after 30 mins of administration; format: toxicity, organism-based; conditions: in vivo, 0.5 h
In short: (§1)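 Spontaneous locomotor activity was recorded in mice after i.p. dosing at 15 or 30 mg/kg, compared with vehicle, as a test of sedation. Analysis was one-way ANOVA. […]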

[3] = Neurotoxicity against mouse assessed as reduction in spontaneous locomotor activity at 30 mg/kg,ip observed after 30 mins of administration; format: toxicity, organism-based; conditions: in vivo, 0.5 h; in short: as §1
[4] = Neurotoxicity against mouse assessed as effect in spontaneous locomotor activity by measuring effective dose at ip administration observed after 30 mins; format: toxicity, organism-based; conditions: in vivo, 0.5 h; in short: as §1
[5] = Neurotoxicity against mouse assessed as impairment of motor coordination at 15 mg/kg,ip administration at 18 rpm by rotarod test; format: toxicity, organism-based; conditions: in vivo
In short: (§2)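 Mice received 15 mg/kg i.p. or vehicle. Motor coordination was then measured as time on the rotarod, at 18 and 24 rpm, with a maximum of 60 s.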

[6] = Neurotoxicity against mouse assessed as impairment of motor coordination at 15 mg/kg,ip administration at 24 rpm by rotarod test; format: toxicity, organism-based; conditions: in vivo; in short: as §2
[7] = test system: Mus musculus; test: Antinociceptive activity in Capsaicin-induced nociceptive mouse model assessed as reduction in paw licking at 10 to 30 mg/kg,ip administration followed by capsaicin treatment; format: functional, organism-based; conditions: dose 10-30 mg/kg
In short: (§3)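 Capsaicin was injected intraplantarly into mice pretreated with 10, 15 or 30 mg/kg, with 1% Tween 80 as vehicle. Licking/biting time was scored for 5 min after injection, with 8–10 mice per group, as mean ± SEM. Analysis was one-way ANOVA with Dunnett's test. ED50 was estimated from the dose–response.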

[8] = test system: Mus musculus; test: Antinociceptive activity in Capsaicin-induced nociceptive mouse model assessed as reduction in biting behavior at 10 to 30 mg/kg,ip administration followed by capsaicin treatment; format: functional, organism-based; conditions: dose 10-30 mg/kg; in short: as §3
[9] = test system: Mus musculus; test: Effect in loperamide-induced antinociception mouse assessed as increase in struggle response latency at ip administration; format: functional, organism-based
[10] = test system: Mus musculus; test: Antinociceptive activity in mouse assessed as effect on struggle response latency at 25 ug,ip administration; format: functional, organism-based; conditions: dose 25.0 µg
[11] = test system: Mus musculus; test: Antinociceptive activity in loperamide-induced mouse assessed as increase in struggle response latency struggle response latency at 25 ug,ip administration in presence of PRE-084; format: functional, organism-based; conditions: dose 25.0 µg
[12] = test system: Mus musculus; test: Antinociceptive activity in loperamide-induced mouse assessed as increase in struggle response latency struggle response latency at 25 ug,ip administration in presence of naloxone-methiodide; format: functional, organism-based; conditions: dose 25.0 µg
[13] = test system: Mus musculus; test: Antiallodynic activity against oxaliplatin-induced peripheral neuropathy mouse model assessed as increase in pain threshold baseline at early phase at 5 mg/kg,ip followed by oxaliplatin treatment measured after 3 hrs by von frey test; format: functional
In short: (§4)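 Mice with oxaliplatin-induced neuropathy were given the drug as a single dose at 5, 10 or 15 mg/kg. Tactile allodynia was measured by von Frey 3 h (early phase) and 7 days (late phase) after neuropathy induction. Thresholds are expressed relative to each group's pre-oxaliplatin baseline.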

[14] = test system: Mus musculus; test: Antiallodynic activity against oxaliplatin-induced peripheral neuropathy mouse model assessed as increase in pain threshold baseline at late phase at 5 mg/kg,ip followed by oxaliplatin treatment measured after 7 days by von frey test; format: functional; conditions: time 7 day; in short: as §4
[15] = test system: Mus musculus; test: Antiallodynic activity against oxaliplatin-induced peripheral neuropathy mouse model assessed as increase in pain threshold baseline at early phase at 10 mg/kg,ip followed by oxaliplatin treatment measured after 3 hrs by von frey test; format: functional; in short: as §4
[16] = test system: Mus musculus; test: Antiallodynic activity against oxaliplatin-induced peripheral neuropathy mouse model assessed as increase in pain threshold baseline at late phase at 10 mg/kg,ip followed by oxaliplatin treatment measured after 7 days by von frey test; format: functional; conditions: time 7 day; in short: as §4
[17] = test system: Mus musculus; test: Antiallodynic activity against oxaliplatin-induced peripheral neuropathy mouse model assessed as increase in pain threshold baseline at early phase at 15 mg/kg,ip followed by oxaliplatin treatment measured after 3 hrs by von frey test; format: functional; in short: as §4
[18] = test system: Mus musculus; test: Antiallodynic activity against oxaliplatin-induced peripheral neuropathy mouse model assessed as increase in pain threshold baseline at late phase at 15 mg/kg,ip followed by oxaliplatin treatment measured after 7 days by von frey test; format: functional; conditions: time 7 day; in short: as §4
[19] = test system: Mus musculus; test: Antiallodynic activity against oxaliplatin-induced peripheral neuropathy mouse model assessed as increase in pain threshold baseline at late phase at 5 mg/kg,ip administrated in presence of oxaliplatin measured after 7 days by von frey test; format: functional, organism-based; conditions: time 7.0 day; in short: as §4
[20] = test system: Mus musculus; test: Analgesic activity in CCI-induced neuropathic pain mouse model assessed as increase in mechanical paw withdrawal threshold at 5 mg/kg,ip administration measured after 30 mins by von frey test; format: functional, organism-based
In short: (§5)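 CCI mice tested 14 days after sciatic nerve injury. Groups received i.p. vehicle or drug at 5, 10 or 15 mg/kg. Baselines were taken before injection, with n = 7–8 per group. Read-outs were von Frey (ipsilateral and contralateral paw) at 30, 90 and 180 min, cold plate at 35, 95 and 185 min, and tail flick at 40, 100 and 190 min. Values are %MPE (mean ± SEM), analysed by one-way ANOVA with Bonferroni post hoc.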

[21] = test system: Mus musculus; test: Analgesic activity in CCI-induced neuropathic pain mouse model assessed as increase in mechanical paw withdrawal threshold at 10 mg/kg,ip administration measured after 30 mins by von frey test; format: functional, organism-based; in short: as §5
[22] = test system: Mus musculus; test: Analgesic activity in CCI-induced neuropathic pain mouse model assessed as increase in mechanical paw withdrawal threshold at 10 mg/kg,ip administration measured after 90 mins by von frey test; format: functional, organism-based; in short: as §5
[23] = test system: Mus musculus; test: Analgesic activity in CCI-induced neuropathic pain mouse model assessed as increase in mechanical paw withdrawal threshold at 10 mg/kg,ip administration measured after 180 mins by von frey test; format: functional, organism-based; in short: as §5
[24] = test system: Mus musculus; test: Analgesic activity in CCI-induced neuropathic pain mouse model assessed as increase in contralateral paw withdrawal threshold at 10 mg/kg,ip administration measured after 90 mins by von frey test; format: functional, organism-based; in short: as §5
[25] = test system: Mus musculus; test: Analgesic activity in CCI-induced neuropathic pain mouse model assessed as effect on tactile allodynia at 5 mg/kg,ip administration measured after 30 to 180 mins by von frey test; format: functional, organism-based; conditions: time lower 30.0 min, time upper […]; in short: as §5
[26] = test system: Mus musculus; test: Analgesic activity in CCI-induced neuropathic pain mouse model assessed as effect on tactile allodynia at 10 mg/kg,ip administration measured after 30 to 180 mins by von frey test; format: functional, organism-based; conditions: time lower 30.0 min, time upper […]; in short: as §5
[27] = test system: Mus musculus; test: Analgesic activity in CCI-induced neuropathic pain mouse model assessed as effect on withdrawal threshold at 15 mg/kg,ip administration measured after 90 mins by von frey test; format: functional, organism-based; in short: as §5
[28] = test system: Mus musculus; test: Analgesic activity in CCI-induced neuropathic pain mouse model assessed as effect on withdrawal threshold at 15 mg/kg,ip administration measured after 30 mins by von frey test; format: functional, organism-based; in short: as §5
[29] = test system: Mus musculus; test: Analgesic activity in CCI-induced neuropathic pain mouse model assessed as effect on withdrawal threshold at 15 mg/kg,ip administration measured after 180 mins by von frey test; format: functional, organism-based; in short: as §5
[30] = test system: Mus musculus; test: Analgesic activity in CCI-induced neuropathic pain mouse model assessed as effect on thermal stimuli at 5 to 15 mg/kg,ip administration measured after 35 mins by cold plate test; format: functional, organism-based; conditions: dose 5-15 mg/kg; in short: as §5
[31] = test system: Mus musculus; test: Anti-hyperalgesic activity in CCI-induced neuropathic pain mouse model assessed as effect on thermal stimuli at 5 to 15 mg/kg,ip administration measured after 95 mins by cold plate test; format: functional, organism-based; conditions: dose 5-15 mg/kg; in short: as §5
[32] = test system: Mus musculus; test: Analgesic activity in CCI-induced neuropathic pain mouse model assessed as effect on thermal stimuli at 5 mg/kg,ip administration measured after 185 mins by cold plate test; format: functional, organism-based; in short: as §5
[33] = test system: Mus musculus; test: Analgesic activity in CCI-induced neuropathic pain mouse model assessed as effect on thermal stimuli at 10 mg/kg,ip administration measured after 185 mins by cold plate test; format: functional, organism-based; in short: as §5
[34] = test system: Mus musculus; test: Analgesic activity in CCI-induced neuropathic pain mouse model assessed as effect on spinal response at 5 mg/kg,ip administration measured after 40 mins by tail flick test; format: functional, organism-based; in short: as §5
[35] = test system: Mus musculus; test: Analgesic activity in CCI-induced neuropathic pain mouse model assessed as effect on spinal response at 10 mg/kg,ip administration measured after 40 mins by tail flick test; format: functional, organism-based; in short: as §5
[36] = test system: Mus musculus; test: Analgesic activity in CCI-induced neuropathic pain mouse model assessed as effect on spinal response at 10 mg/kg,ip administration measured after 100 mins by tail flick test; format: functional, organism-based; in short: as §5
[37] = test system: Mus musculus; test: Analgesic activity in CCI-induced neuropathic pain mouse model assessed as effect on spinal response at 10 mg/kg,ip administration measured after 190 mins by tail flick test; format: functional, organism-based; in short: as §5
[38] = target: Sigma non-opioid intracellular receptor 1 (Cavia porcellus, UniProt Q60492); test: Displacement of [3H](+)-pentazocine from sigma 1 receptor in guinea pig brain membrane assessed as inhibition constant by liquid scintillation counter analysis; format: cell membranes
Sigma non-opioid intracellular receptor 1, sequence (Q60492 whole entry): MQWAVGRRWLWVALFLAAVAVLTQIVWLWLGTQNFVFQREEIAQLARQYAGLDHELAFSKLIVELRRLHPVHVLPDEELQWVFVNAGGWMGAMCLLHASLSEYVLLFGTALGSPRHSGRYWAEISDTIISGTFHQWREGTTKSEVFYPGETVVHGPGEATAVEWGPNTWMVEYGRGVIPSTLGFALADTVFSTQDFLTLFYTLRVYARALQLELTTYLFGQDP

[39] = Neurotoxicity against mouse assessed as sedative effect at 15 mg/kg,ip observed after 30 mins of administration; format: toxicity, organism-based; conditions: in vivo, 0.5 h; in short: as §1
[40] = Neurotoxicity against mouse assessed as decrease in time spent on rod at 15 mg/kg,ip administration at 18 rpm by rotarod test; format: toxicity, organism-based; conditions: in vivo; in short: as §2
[41] = Neurotoxicity against mouse assessed as decrease in time spent on rod at 15 mg/kg,ip administration at 24 rpm by rotarod test; format: toxicity, organism-based; conditions: in vivo; in short: as §2

N#Cc1ccc(-c2ccc(OCCCN3CCC(c4ccncc4)CC3)cc2)cc1
IC50 [1]: 215 nM
Activity [2]: Toxic
Activity [3]: Toxic
ED50 [4]: 21.97 mg/kg
Activity [5]: Toxic
Activity [6]: Toxic
Activity [7]: Active
Activity [8]: Active
Activity [9]: Dose-Dependent Effect
Activity [10]: inactive
Activity [11]: inactive
Activity [12]: inactive
Activity [13]: 63.5%
Activity [14]: 77.7%
Activity [15]: 50.4%
Activity [16]: 67.6%
Activity [17]: 66.6%
Activity [18]: 69.3%
Activity [19]: inactive
Activity [20]: Active
Activity [21]: Active
Activity [22]: Active
Activity [23]: Active
Activity [24]: Active
Activity [25]: inactive
Activity [26]: inactive
Activity [27]: Active
Activity [28]: inactive
Activity [29]: inactive
Activity [30]: Active
Activity [31]: Active
Activity [32]: Active
Activity [33]: Active
Activity [34]: Active
Activity [35]: Active
Activity [36]: Active
Activity [37]: Active

c1cc(OCCCN2CCCCC2)ccc1CN1CCCCC1 [JNJ-5207852]
Ki [38]: 1170 nM

c1ccc(Nc2ccc(OCCCN3CCCCC3)cc2)cc1
IC50 [1]: 83.7 nM
Activity [39]: Toxic
Activity [40]: Toxic
Activity [41]: Toxic
